Measured values: ChEMBL document CHEMBL2417431, “Synthesis and evaluation of hetero- and homodimers of ribosome-targeting antibiotics: antimicrobial activity, in vitro inhibition of translation, and drug resistance” (J Med Chem, 2013)
Values after ≈ are worked out from the molar mass of the structure shown.

Key:
[1] = test system: Bacillus cereus; experiment: Antibacterial activity against Bacillus cereus ATCC 11778 by double-dilution technique; type: functional
Procedure, shortened: (§1)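 MIC measured against each bacterial strain using a double-dilution series of each compound. Every determination was run in duplicate or triplicate.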

[2] = test system: Listeria monocytogenes; experiment: Antibacterial activity against Listeria monocytogenes ATCC 19115 by double-dilution technique; type: functional
Procedure, shortened: (§2)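 Double-dilution series of each compound against each strain, reported as MIC. Runs done in duplicate or triplicate.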

[3] = test system: Bacillus subtilis; experiment: Antibacterial activity against Bacillus subtilis 168 harboring AAC(6')/APH(2'')-pRB374 by double-dilution technique; type: functional
[4] = test system: Bacillus subtilis; experiment: Antibacterial activity against Bacillus subtilis 168 by double-dilution technique; type: functional; procedure, shortened: as §2
[5] = test system: Streptococcus pyogenes; experiment: Antibacterial activity against Streptococcus pyogenes Serotype M12 MGAS9429 by double-dilution technique; type: functional; procedure, shortened: as §1
[6] = test system: Escherichia coli; experiment: Inhibition of protein synthesis in Escherichia coli S30 extracts after 90 mins by coupled transcription/translation assay; type: functional; conditions: 1.5 h
Procedure, shortened: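 E. coli extract coupled transcription/translation with luciferase reporter. Reactions with varying compound concentrations ran 90 min at 37 °C, were chilled on ice, then diluted in Tris-phosphate pH 7.8 buffer containing DTT, glycerol, Triton X-100 and BSA. Luminescence was read immediately after adding luciferase reagent. IC50 came from concentration-response fits of at least two independent experiments.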

[7] = test system: Staphylococcus epidermidis; experiment: Antibacterial activity against biofilm negative Staphylococcus epidermidis ATCC 12228 by double-dilution technique; type: functional; procedure, shortened: as §1
[8] = test system: Bacillus anthracis; experiment: Antibacterial activity against Bacillus anthracis 34F2 Sterne by double-dilution technique; type: functional; procedure, shortened: as §2
[9] = test system: Haemophilus influenzae; experiment: Antibacterial activity against Haemophilus influenzae ATCC 51907 by double-dilution technique; type: functional; procedure, shortened: as §1
[10] = test system: Escherichia coli; experiment: Antibacterial activity against Escherichia coli MC1061 by double-dilution technique; type: functional; procedure, shortened: as §2
[11] = test system: Staphylococcus aureus; experiment: Antibacterial activity against Staphylococcus aureus ATCC 29213 by double-dilution technique; type: functional; procedure, shortened: as §2
[12] = test system: Staphylococcus aureus; experiment: Antibacterial activity against Staphylococcus aureus expressing NorA by double-dilution technique; type: functional; procedure, shortened: as §2
[13] = test system: Mycolicibacterium smegmatis; experiment: Antibacterial activity against Mycobacterium smegmatis str. MC2 155 by double-dilution technique; type: functional
[14] = Drug metabolism assessed as enhanced intracellular survival protein (unknown origin)-mediated conversion at 100 uM by micro plate reader analysis relative to tobramycin; type: ADME
Procedure, shortened: (§3)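 Ellman assay: CoASH release coupled to DTNB (2 mM), read at 412 nm every 30 s for 1 h at 25 °C. Compound at 100 μM. Conditions by enzyme: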

[15] = Drug metabolism assessed as aminoglycoside 2'-N-acetyltransferase Ic (unknown origin)-mediated conversion at 100 uM by micro plate reader analysis relative to tobramycin; type: ADME; procedure, shortened: as §3
[16] = Drug metabolism assessed as aminoglycoside 3-N-acetyltransferase AAC(3)-IV (unknown origin)-mediated conversion at 100 uM by micro plate reader analysis relative to tobramycin; type: ADME; procedure, shortened: as §3

Structure (SMILES)	MIC [1] [µg/mL]	MIC [2] [µg/mL]	MIC [3] [µg/mL]	MIC [4] [µg/mL]	MIC [5] [µg/mL]	IC50 [6] [µM]	MIC [7] [µg/mL]	MIC [8] [µg/mL]	MIC [9] [µg/mL]	MIC [10] [µg/mL]	MIC [11] [µg/mL]	MIC [12] [µg/mL]	MIC [13] [µg/mL]	fold change (FC) [14]	fold change (FC) [15]	fold change (FC) [16]
CCC[C@@H]1C[C@@H](C(=O)N[C@H]([C@H]2O[C@H](SC)[C@H](O)[C@@H](O)[C@H]2O)[C@@H](C)SCCOCCSSCCOCCSCC(=O)N[C@@H](CO)[C@H](O)c2ccc([N+](=O)[O-])cc2)N(C)C1	2.3 (≈ 2.51 µM)	4.7 (≈ 5.14 µM)	> 150	2.3 (≈ 2.51 µM)	> 128	18.3	2 (≈ 2.19 µM)	< 0.3	150 (≈ 164 µM)	4.7 (≈ 5.14 µM)	0.6 (≈ 0.656 µM)	< 0.3	18.8 (≈ 20.5 µM)			
CCC[C@@H]1C[C@@H](C(=O)N[C@H]([C@H]2O[C@H](SC)[C@H](O)[C@@H](O)[C@H]2O)[C@@H](C)SCCOCCSCC(=O)N[C@H](CO)[C@H](O)c2ccc([N+](=O)[O-])cc2)N(C)C1	18.8 (≈ 24.1 µM)	75 (≈ 96.3 µM)	> 150	18.8 (≈ 24.1 µM)	> 128	14.7	4 (≈ 5.13 µM)	2.3 (≈ 2.95 µM)	75 (≈ 96.3 µM)	9.4 (≈ 12.1 µM)	18.8 (≈ 24.1 µM)	18.8 (≈ 24.1 µM)	> 150			
NC[C@H]1O[C@H](O[C@H]2[C@H](O)[C@@H](O[C@@H]3O[C@H](CSCCOCCSSCCOCCSCC(=O)N[C@H](CO)[C@H](O)c4ccc([N+](=O)[O-])cc4)[C@@H](O)[C@H](N)[C@H]3O)[C@H](N)C[C@@H]2N)[C@H](N)C[C@@H]1O	150 (≈ 154 µM)	18.8 (≈ 19.3 µM)	150 (≈ 154 µM)	4.7 (≈ 4.81 µM)	16 (≈ 16.4 µM)	1	16 (≈ 16.4 µM)	75 (≈ 76.8 µM)	37.5 (≈ 38.4 µM)	4.7 (≈ 4.81 µM)	150 (≈ 154 µM)	9.4 (≈ 9.63 µM)	4.7 (≈ 4.81 µM)	2.6	1.6	1.4
O=C(CSCCOCCSSCCOCCSCC(=O)N[C@H](CO)[C@H](O)c1ccc([N+](=O)[O-])cc1)N[C@H](CO)[C@H](O)c1ccc([N+](=O)[O-])cc1	75 (≈ 96.3 µM)	9.4 (≈ 12.1 µM)	> 150	150 (≈ 193 µM)	> 128	25.6	> 64	75 (≈ 96.3 µM)	150 (≈ 193 µM)	18.8 (≈ 24.1 µM)	0.6 (≈ 0.77 µM)	> 150	> 150			
O=C(CSCCOCCSCC(=O)N[C@H](CO)[C@H](O)c1ccc([N+](=O)[O-])cc1)N[C@H](CO)[C@H](O)c1ccc([N+](=O)[O-])cc1	> 150	> 150	> 150	> 150	> 128	32.9	> 64	> 150	> 150	> 150	> 150	> 150	> 150			
CCC[C@@H]1C[C@@H](C(=O)N[C@H]([C@H]2O[C@H](SC)[C@H](O)[C@@H](O)[C@H]2O)[C@@H](C)SCCOCCSSCCOCCS[C@H](C)[C@H](NC(=O)[C@@H]2C[C@@H](CCC)CN2C)[C@H]2O[C@H](SC)[C@H](O)[C@@H](O)[C@H]2O)N(C)C1	2.3 (≈ 2.19 µM)	4.7 (≈ 4.47 µM)	> 150	2.3 (≈ 2.19 µM)	> 128	6.1	1 (≈ 0.951 µM)	2.3 (≈ 2.19 µM)	37.5 (≈ 35.7 µM)	9.4 (≈ 8.94 µM)	0.6 (≈ 0.571 µM)	0.6 (≈ 0.571 µM)	18.8 (≈ 17.9 µM)			
O=C(CSCCOCCS)N[C@H](CO)[C@H](O)c1ccc([N+](=O)[O-])cc1	150 (≈ 384 µM)	> 150	> 150	> 150	128 (≈ 328 µM)	48.7	> 128	150 (≈ 384 µM)	> 150	37.5 (≈ 96 µM)	> 150	> 150	> 150			
CCC[C@@H]1C[C@@H](C(=O)N[C@H]([C@H]2O[C@H](SC)[C@H](O)[C@@H](O)[C@H]2O)[C@@H](C)SCCOCCS)N(C)C1	9.4 (≈ 17.8 µM)	37.5 (≈ 71.2 µM)	> 150	9.4 (≈ 17.8 µM)	2 (≈ 3.8 µM)	> 100	4 (≈ 7.59 µM)	2.3 (≈ 4.37 µM)	75 (≈ 142 µM)	37.5 (≈ 71.2 µM)	4.7 (≈ 8.92 µM)	1.2 (≈ 2.28 µM)	75 (≈ 142 µM)			
NC[C@H]1O[C@H](O[C@H]2[C@H](O)[C@@H](O[C@@H]3O[C@H](CSCCOCCS)[C@@H](O)[C@H](N)[C@H]3O)[C@H](N)C[C@@H]2N)[C@H](N)C[C@@H]1O	150 (≈ 255 µM)	18.8 (≈ 32 µM)	75 (≈ 128 µM)	2.3 (≈ 3.91 µM)	128 (≈ 218 µM)	0.43	16 (≈ 27.2 µM)	37.5 (≈ 63.8 µM)	37.5 (≈ 63.8 µM)	18.8 (≈ 32 µM)	75 (≈ 128 µM)	18.8 (≈ 32 µM)	2.3 (≈ 3.91 µM)			
O=C(N[C@H](CO)[C@H](O)c1ccc([N+](=O)[O-])cc1)C(Cl)Cl [CHLORAMPHENICOL]	4.7 (≈ 14.5 µM)	9.4 (≈ 29.1 µM)	1.2 (≈ 3.71 µM)	2.3 (≈ 7.12 µM)	4 (≈ 12.4 µM)	6.4	8 (≈ 24.8 µM)	4.7 (≈ 14.5 µM)	0.6 (≈ 1.86 µM)	< 0.3	9.4 (≈ 29.1 µM)	4.7 (≈ 14.5 µM)	18.8 (≈ 58.2 µM)			
CCC[C@@H]1C[C@@H](C(=O)N[C@@H]([C@H]2O[C@H](SC)[C@H](O)[C@@H](O)[C@H]2O)[C@H](C)Cl)N(C)C1 [CLINDAMYCIN]		4.7 (≈ 11.1 µM)	> 150		1 (≈ 2.35 µM)	18.1	1 (≈ 2.35 µM)	< 0.3	4.7 (≈ 11.1 µM)	2.3 (≈ 5.41 µM)			9.4 (≈ 22.1 µM)			
NC[C@H]1O[C@H](O[C@H]2[C@H](O)[C@@H](O[C@H]3O[C@H](CO)[C@@H](O)[C@H](N)[C@H]3O)[C@H](N)C[C@@H]2N)[C@H](N)C[C@@H]1O [TOBRAMYCIN]	75 (≈ 160 µM)	18.8 (≈ 40.2 µM)	9.4 (≈ 20.1 µM)	2.3 (≈ 4.92 µM)	64 (≈ 137 µM)	0.015	0.3 (≈ 0.642 µM)	9.4 (≈ 20.1 µM)	18.8 (≈ 40.2 µM)	9.4 (≈ 20.1 µM)	37.5 (≈ 80.2 µM)	9.4 (≈ 20.1 µM)	0.6 (≈ 1.28 µM)			
